Test results published in ChEMBL document CHEMBL1157836, “Dibenzocyclooctadiene lignans from Schisandra wilsoniana and their anti-HIV-1 activities” (J Nat Prod, 2010).
≈ marks a conversion by molar mass, not a printed value.

How the values were obtained:
[1] = Therapeutic index, ratio of CC50 for C8166 cells to EC50 for HIV1; format: cell-based; details: human, read-out: TI
In short: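 TI was calculated as CC50 over EC50. CC50 came from the MTT assay on C8166 cells; EC50 came from HIV-1 cytopathic-effect inhibition in C8166 cells, run in parallel.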

[2] = test system: Human immunodeficiency virus 1; experiment: Antiviral activity against HIV1 infected in human C8166 cells assessed as inhibition of virus-induced cytopathic effect; format: functional, organism-based; details: Human immunodeficiency virus 1, C8166
In short: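 HIV-1 cytopathic-effect inhibition assay in C8166 cells, giving EC50. AZT served as the positive control. Cytotoxicity was determined in parallel.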

[3] = Cytotoxicity against human C8166 cells by MTT assay; format: cell-based
In short: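 C8166 cells were tested by MTT assay alongside the anti-HIV-1 determination, giving CC50. AZT served as the positive control.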

Row | SMILES | selectivity ratio [1] | EC50 [2] | CC50 [3]
1 | COc1cc2c(c(O)c1OC)-c1c(cc(O)c(OC)c1O)C[C@@H](C)[C@@H](C)C2 [MARLIGNAN B] | 8.4 | 5.1 µg/mL (≈ 13.6 µM) | 43.4 µg/mL (≈ 116 µM)
2 | COc1c(O)cc2c(c1OC)-c1c(cc(O)c(OC)c1OC)[C@H](O)[C@@H](C)[C@@H](C)C2 [MARLIGNAN D] | 5.7 | 2.5 µg/mL (≈ 6.18 µM) | 14.2 µg/mL (≈ 35.1 µM)
3 | COc1c(O)cc2c(c1OC)-c1c(cc(O)c(OC)c1OC)[C@H](OC(=O)c1ccccc1)[C@@H](C)[C@@H](C)C2 | 6.7 | 2.1 µg/mL (≈ 4.13 µM) | 14.2 µg/mL (≈ 27.9 µM)
4 | COc1c(O)cc2c(c1OC)-c1c(cc(O)c(OC)c1OC)[C@H](OC)[C@@H](C)[C@@H](C)C2 [MARLIGNAN F] | 15.6 | 1.4 µg/mL (≈ 3.35 µM) | 21.4 µg/mL (≈ 51.1 µM)
5 | COc1c(O)cc2c(c1OC)-c1c(cc(O)c(OC)c1OC)C(=O)[C@@H](C)[C@@H](C)C2 [MARLIGNAN H] | 17.6 | 2.6 µg/mL (≈ 6.46 µM) | 46.5 µg/mL (≈ 116 µM)
6 | COc1cc2c(c(O)c1O)-c1c(cc(OC)c(OC)c1O)C[C@@H](C)[C@@H](C)C2 [MARLIGNAN C] | 13.2 | 5 µg/mL (≈ 13.4 µM) | 65.6 µg/mL (≈ 175 µM)
7 | COc1c(O)cc2c(c1OC)-c1c(cc(O)c(OC)c1OC)C[C@](C)(O)[C@@H](C)C2 [MARLIGNAN L] | 16.4 | 1.4 µg/mL (≈ 3.46 µM) | 22.6 µg/mL (≈ 55.9 µM)
8 | COc1c(O)cc2c(c1O)-c1c(cc(O)c(OC)c1OC)C[C@@H](C)[C@@H](C)C2 [MARLIGNAN A] | 6 | 2.6 µg/mL (≈ 6.94 µM) | 15.8 µg/mL (≈ 42.2 µM)
9 | COc1cc2c(c(OC)c1OC)-c1c(cc(O)c(OC)c1O)C[C@H](C)[C@@](C)(O)C2 [MARLIGNAN K] | 7.7 | 1.9 µg/mL (≈ 4.7 µM) | 14.8 µg/mL (≈ 36.6 µM)
10 | CCO[C@H]1c2cc(OC)c(OC)c(OC)c2-c2c(cc(OC)c(OC)c2OC)C[C@H](C)[C@@H]1C [MARLIGNAN J] | 9.3 | 1.9 µg/mL (≈ 4.13 µM) | 17.2 µg/mL (≈ 37.3 µM)
11 | COc1c(O)cc2c(c1OC)-c1c(cc(O)c(OC)c1OC)[C@H](OC(C)=O)[C@@H](C)[C@@H](C)C2 [MARLIGNAN E] | 8.7 | 1.6 µg/mL (≈ 3.58 µM) | 13.7 µg/mL (≈ 30.7 µM)
12 | COc1cc2c(c(OC)c1OC)-c1c(cc(OC)c(OC)c1OC)[C@H](OC(C)=O)[C@@H](C)[C@@H](C)C2 [MARLIGNAN I] | 4.6 | 2.9 µg/mL (≈ 6.11 µM) | 13.5 µg/mL (≈ 28.4 µM)
